PPC-1+TRAIL kill = compounds killing PPC-1 cancer cells with TRAIL present, primary screen, TRAIL potentiator project, ATPLite luminescence, uHTS; PPC-1 cells + TRAIL, ATPLite viability luminescence; cell killing (% activity), % at 4 µM or 5 µM; 0.41% of 220,000 active; AID 1443, 2008;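 active means cell killing above 50% in the first pass at 4 µM, then a duplicate retest at 5 µM averaging 50% or more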;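 further: plate controls were cells with TRAIL plus DMSO for no effect and medium-only wells lacking cells for full effect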
HSP90 inh = HSP90 inhibitors, primary screen, cell lysate, luminescence | inhibition, % at 5.6 µM | 0.91% of 290,000 active | Rabbit reticulocyte lysate, luciferase refolding luminescence, 3 h | Heat shock protein HSP 90 (rabbit reticulocyte lysate; luciferase refolding);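 active means inhibition above the screen-wide mean plus 3 SD, computed separately per campaign, cut at about 16% in these data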;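 further: 0% = DMSO wells and 100% = 60 µM geldanamycin wells; inhibitors lower the luminescence because luciferase stays unfolded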
FLuc inhib CS = firefly luciferase enzyme inhibitors, primary screen, artefact control for luciferase-based inhibitor screens, biochemical, luminescence, ATPLite; Luciferin 4-monooxygenase (Photinus pyralis), P08659; 10 min; inhibition, % at 10 µM; 1.5% of 200,000 active; AID 1006, 2008;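 active means inhibition above about 50% when tested at 10 µM, limit read from the data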
Target sequence (P08659 whole entry, looked up): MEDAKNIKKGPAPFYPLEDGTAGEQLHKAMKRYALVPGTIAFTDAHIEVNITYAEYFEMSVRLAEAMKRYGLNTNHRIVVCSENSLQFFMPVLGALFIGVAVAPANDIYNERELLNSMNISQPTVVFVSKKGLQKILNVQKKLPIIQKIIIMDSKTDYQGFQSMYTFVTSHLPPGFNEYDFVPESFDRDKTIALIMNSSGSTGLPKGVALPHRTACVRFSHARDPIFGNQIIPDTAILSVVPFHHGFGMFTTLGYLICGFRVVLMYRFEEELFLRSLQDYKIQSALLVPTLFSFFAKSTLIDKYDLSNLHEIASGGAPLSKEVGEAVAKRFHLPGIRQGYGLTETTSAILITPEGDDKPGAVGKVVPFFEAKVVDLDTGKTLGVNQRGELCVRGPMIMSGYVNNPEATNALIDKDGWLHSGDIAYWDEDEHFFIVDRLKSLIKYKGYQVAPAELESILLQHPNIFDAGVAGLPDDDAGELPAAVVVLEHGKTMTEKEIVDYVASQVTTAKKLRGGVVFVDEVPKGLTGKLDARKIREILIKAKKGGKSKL
C8 TRAIL sens = viability loss with TRAIL in NB7+C8 cells, primary screen, TRAIL sensitizer project, cell-based, ATPlite luminescence | inhibition (viability loss, TRAIL sensitization), % at 10 µM | 1% of 360,000 active;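 active means compounds causing at least 50% loss of cell viability in the single-dose screen, relative to plate controls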
FLuc act counter = FLuc activators, initial screening, artefact control for FLuc-dependent activation tests, biochemical, ATPlite luminescence; Luciferin 4-monooxygenase (Photinus pyralis), P08659; ATPlite luciferase biochemical, 10 min; 0 = ATP-free wells, 1 = DMSO control; activation factor at 10 µM; 200,000 tested, under 10 active;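 active means luciferase activation factor, scaled between plate controls, of at least 2 with compound at 10 µM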
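test system = cell-free luciferase reagent | medium = PBS as buffer for the ATP substrate | dosing = test compounds dosed from 2 mM stocks in 100% DMSO | incubation = 10 min at ambient temperature | detection = luminescence measurement of luciferase light output | benchmarks = low control with PBS replacing ATP, high control enzyme plus ATP without compound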
* = called active by the depositor; . = not tested or not shown. A selection: hits, their analogues and other compounds. The true share with any hit is near 2%.

SMILES | PPC-1+TRAIL kill | HSP90 inh | FLuc inhib CS | C8 TRAIL sens | FLuc act counter
O=C(COC(=O)CN1C(=O)C2CC=CCC2C1=O)Nc1cccc([N+](=O)[O-])c1 (stereo not drawn) | . | . | . | 7 | .
O=C(COc1ccc(Br)cc1)NCc1cn2ccccc2n1 | -9 | -2 | . | 19 | .
Cc1cc(C)c(OCC(=O)N(Cc2ccccc2)C2CCS(=O)(=O)C2)c(C)c1 (stereo not drawn) | . | -2 | . | 5 | .
Cc1nn(-c2ccccc2)c(C)c1/C=N/Nc1nc2ccccc2[nH]1 | 29 | 7 | 80* | 43 | 0.2
CSc1ccccc1-c1nnc(-c2ccc(C)cc2)o1 | 47 | 1 | 71* | 62* | 0.3
CC(C)(C)c1ccc(NC(=O)COc2ccc(-n3ccnc3)cc2)cc1 | 22 | 1 | -2 | 15 | 1
Nc1ccc2cc3[nH]c4cc(N)ccc4c3nc2c1 | . | . | . | 63* | .
Nc1nc(SCC(=O)Nc2cc(Cl)c(Cl)cc2Cl)n[nH]1 | . | . | . | 8 | .
Cc1ccn2cc(-c3cccc(NC(=O)CCC(=O)O)c3)nc2c1 | . | 7 | . | 59* | .
C#CCn1c(=NC(=O)c2cc(-c3cccs3)nc3ccccc23)sc2cc(S(N)(=O)=O)ccc21 | 28 | -1 | -2 | 5 | 1
Cc1csc(NC(=O)c2oc3ccccc3c2C)n1 | . | . | . | 14 | .
CC1(C(=O)Nc2ccc3c(c2)OCCO3)CN(S(C)(=O)=O)CC(=O)N1C1CCCCCC1 (stereo not drawn) | . | . | . | -7 | .
S=C(Nc1ccc(Oc2ccccc2)cc1)N1CCN(c2ccccn2)CC1 | 15 | 0 | -2 | -8 | 1
CC(=O)N(Cc1ccc(F)cc1)C1=C(NCc2ccccc2)C(=O)c2ccccc2C1=O | 46 | 11 | 0 | 97* | 1
COc1ccc(N(C(=O)CCl)C(C(=O)NCCc2ccccc2)c2cccs2)cc1Cl (stereo not drawn) | 89* | 1 | 1 | 95* | 1
CN(C)C(CNC(=O)c1cccc(S(=O)(=O)NCc2ccccc2)c1)c1ccco1 (stereo not drawn) | . | . | . | 3 | .
COc1ccc(CC(=O)Nc2cc(S(=O)(=O)N3CCCCC3)ccc2OC(C)C)cc1OC | . | . | . | -12 | .
Cc1ccc(C(=O)Nc2ccc(Cl)cn2)cc1 | 36 | 7 | 74* | 62* | 0.3
O=C1C(Br)=C(c2ccccc2)C(c2ccccc2)=C1c1ccccc1 | . | . | . | 82* | .
COc1ccc(CCNC(=O)c2cccc(S(=O)(=O)N3CCCC3)c2)cc1OC | . | . | . | 1 | .
CCCCN1C(=O)C(CC(=O)NCCCCc2ccccc2)CC(C(=O)N(C)C)=C1C (stereo not drawn) | . | . | . | 8 | .
CCOC(=O)c1[nH]c2ccc(F)cc2c1NC(=O)c1ccccc1C(=O)O | . | 3 | . | 16 | .
O=C(Nc1ccc(CCC(=O)N2CCCC2)cc1)c1ncn[nH]1 | 2 | -4 | 0 | 2 | 1
CCCCCCCCCCCCCCCC[N+](C)(C)CCl | . | . | . | 90* | .
O=C(Nc1ccc2nc(-c3ccccn3)[nH]c2c1)C1CCCCC1 | 38 | -1 | 63* | 53* | 0.4
SMILES | PPC-1+TRAIL kill | HSP90 inh | FLuc inhib CS | C8 TRAIL sens | FLuc act counter
C/C(=N\OC(=O)c1ccc(Cl)cc1)c1nccs1 | -9 | -2 | 72* | -12 | 0.3
O=C(Cn1ncc(Cl)c(Cl)c1=O)N1CCc2ccccc21 | 31 | 1 | 5 | 96* | 1
CCOCC(=O)Nc1nc2ccc(S(C)(=O)=O)cc2s1 | 5 | 7 | 0 | -15 | 1
CCc1ccc(-c2cc(C(=O)O)c3ccccc3n2)s1 | . | 12 | . | 68* | .
C=Cc1ncc(OC)c2c1[nH]c1ccccc12 | . | . | . | 66* | .
COC(=O)CC(NC(=O)c1ccc(C)cc1)c1ccccc1 (stereo not drawn) | 9 | -2 | 65* | 3 | 0.3
CCCCNc1c(-c2ccc(SC(C)CC)cc2)nc2ccccn12 (stereo not drawn) | . | . | . | 69* | .
O=C1Cc2ccccc2C(=O)N1Cc1cccc(Cl)c1 | . | 16* | . | -10 | .
CC(C)(C)OC(=O)NCCCC[C@H](NC(=O)c1[nH]cnc1C(=O)N[C@@H](Cc1ccccc1)C(=O)OC(C)(C)C)C(=O)OC(C)(C)C | 18 | . | . | 58* | .
COc1cccc(Nc2nc(N)nc(CCl)n2)c1 | 16 | -1 | . | 89* | .
CCOc1ccccc1OCCCC(=O)NNC(=O)c1nn(C)c(=O)c2ccccc12 | . | . | . | -4 | .
COc1ccccc1C=NN=C(NN=Cc1ccccc1OC)NN=Cc1ccccc1OC | . | . | . | 69* | .
C=CCN1C(=O)/C(=c2\sc3nc(=O)c(Cc4ccccc4Cl)nn3c2=O)c2ccccc21 | 6 | 0 | . | 0 | .
COc1ccc(-c2cc3nc4n(c(=O)c3s2)CCCCC4)cc1 | 31 | -3 | . | 27 | .
Cc1ccc(OCCSCc2nnc(NC(=O)Nc3cccc(Cl)c3)s2)cc1 | 32 | -3 | -8 | 52* | 1.1
Cc1ccsc1C=C1C(=O)c2ccccc2C1=O | 8 | 3 | 73* | -18 | 0.3
CN1/C(=C\C(=O)c2cccnc2)Sc2ccccc21 | 16 | 3 | 55* | 19 | 0.5
COCn1c(COc2ccc3ccccc3c2)nc2ccccc21 | 24 | 2 | 60* | 39 | 0.4
O=C(CSc1ccc(-c2nc3ccccc3[nH]2)cn1)Nc1ccc2c(c1)OCCO2 | 16 | -2 | 2 | 12 | 1
COC(=O)c1c(NC(=O)CN2C(=O)C(=O)N(CC(C)C)C2=O)sc(C)c1C | . | -3 | . | -8 | .
Cc1ccc(O)c(NC(=O)c2noc3c2CCCCC3)c1 | 45 | 5 | 65* | 11 | 0.3
O=C(CN1CC(c2ccccc2)CC1=O)N/N=C/c1cc(Br)ccc1O (stereo not drawn) | 34 | -6 | -4 | 52* | 1
CCCCNC(=O)C(NC(=O)c1cccnc1)C(=O)c1ccccc1 (stereo not drawn) | . | . | . | -9 | .
Cc1ccc(S(=O)(=O)Nc2ccc(O)c(Sc3ncn[nH]3)c2)cc1 | 0 | -3 | -6 | -2 | 1.1
S=c1[nH]nc(-c2cc(-c3ccccc3)n[nH]2)n1/N=C/C=C/c1ccccc1 | 19 | 1 | . | -15 | .
Cc1onc(C(=O)N2CCN(c3ccccc3)CC2)c1[N+](=O)[O-] | . | -1 | . | 11 | .
Cc1cc(C)c2nc(-n3nc(C)cc3N)cc(C)c2c1 | -8 | 1 | 15 | 10 | 0.9
Nc1cccc(C(=O)NCCNC(=O)c2cccc(N)c2)c1 | . | 3 | . | 6 | .

Assay outcomes from PubChem.
